In assay [1] the test system is Rattus norvegicus. In words: Ovulation-inducing activity in iv dosed androgen-sterilized constant-estrus rat relative to luliberin. Type of assay: functional.
Assay [2] deals with Rattus norvegicus. Briefly: Ovulation-inducing activity in androgen-sterilized constant-estrus rat at 0.10 ug, iv. Type of assay: functional, organism-based. The gist of the method: (§1)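 Androgen-sterilized constant-estrus rats. Doses are given as μg per rat. The readout is ovulation, scored as the number of animals ovulating out of the number treated at each dose. Groups held 3 to 6 rats.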

The subject of assay [3] is Rattus norvegicus. In words: Ovulation-inducing activity in androgen-sterilized constant-estrus rat at 0.062 ug, iv. Type of assay: functional, organism-based. The procedure, abridged:
as §1

The test system of assay [4] is Rattus norvegicus. In words: Ovulation-inducing activity in androgen-sterilized constant-estrus rat at 0.031 ug, iv. Type of assay: functional, organism-based. The gist of the method:
as §1

Assay [5] deals with Rattus norvegicus. Briefly: Ovulation-inducing activity in androgen-sterilized constant-estrus rat at 0.25 ug, iv. In kind it is functional, organism-based. The gist of the method:
as §1

Assay [6] concerns Rattus norvegicus. In words: Ovulation-inducing activity in androgen-sterilized constant-estrus rat at 1.0 ug, iv. In kind it is functional, organism-based. The gist of the method:
as §1

For assay [7], the system named is Rattus norvegicus. In words: Ovulation-inducing activity in androgen-sterilized constant-estrus rat at 0.125 ug, iv. Type of assay: functional, organism-based. The gist of the method:
as §1

Assay [8] relates to Rattus norvegicus. Briefly: Ovulation-inducing activity in androgen-sterilized constant-estrus rat at 10 ug, iv. Type of assay: functional, organism-based. The procedure, abridged: as §1
In assay [9] the test system is Rattus norvegicus. In words: Ovulation-inducing activity in androgen-sterilized constant-estrus rat at 0.005 ug, iv. In kind it is functional, organism-based. The gist of the method:
as §1

In assay [10] the test system is Rattus norvegicus. Briefly: Ovulation-inducing activity in androgen-sterilized constant-estrus rat at 0.01 ug, iv. In kind it is functional, organism-based. The gist of the method:
as §1

Assay [11] concerns Rattus norvegicus. In words: Ovulation-inducing activity in androgen-sterilized constant-estrus rat at 0.0025 ug, iv. In kind it is functional, organism-based. The gist of the method:
as §1

Assay [12] relates to Rattus norvegicus. In words: Ovulation-inducing activity in androgen-sterilized constant-estrus rat at 0.05 ug, iv. Type of assay: functional, organism-based. The procedure, abridged: as §1
The test system of assay [13] is Rattus norvegicus. In words: Ovulation-inducing activity in androgen-sterilized constant-estrus rat at 0.001 ug, iv. In kind it is functional, organism-based. The gist of the method: as §1

The source made the active and inactive calls. No cut-off for these calls is given here. Where a SMILES comes first, the peptide text is derived from it. [ ]: non-standard residue; d: D form. The star is where a group is joined. pGlu = O=C1CC[C@@H](C(=O)O)N1; X2 = CN(N*)C(N)=O

We go through ten molecules from ChEMBL document CHEMBL3244376, “Synthesis and biological activity of highly active alpha-aza analogues of luliberin” (1978).

`CC(C)C[C@@H](C(=O)N[C@@H](CCCNC(=N)N)C(=O)N1CCC[C@H]1C(=O)NNC(N)=O)N(C)C(=O)[C@@H](Cc1ccccc1)NC(=O)[C@H](Cc1ccc(OC(C)(C)C)cc1)NC(=O)[C@H](CO)NC(=O)[C@H](Cc1c[nH]c2ccccc12)NC(=O)[C@H](Cc1cnc[nH]1)NC(=O)[C@@H]1CCC(=O)N1`: in assay [1], the “fold change (FC)” value is listed as 5. In [2], the outcome was Active.

As to `CC(C)C[C@H](NC(=O)[C@@H](Cc1c[nH]c2ccccc12)NC(=O)[C@H](Cc1ccc(O)cc1)NC(=O)[C@H](CO)NC(=O)[C@H](Cc1c[nH]c2ccccc12)NC(=O)[C@H](Cc1cnc[nH]1)NC(=O)[C@@H]1CCC(=O)N1)C(=O)N[C@@H](CCCNC(=N)N)C(=O)N1CCC[C@H]1C(=O)NNC(N)=O`, the “fold change (FC)” value in [1] is reported as 5. In addition, in assay [3], the outcome was Active. Also, the outcome in assay [4] was inactive.

Take `CCNC(=O)[C@@H]1CCCN1C(=O)[C@H](CCCNC(=N)N)NC(=O)[C@H](CC(C)C)NC(=O)[C@@H](COC(C)(C)C)NC(=O)[C@H](Cc1ccc(O)cc1)NC(=O)[C@H](CO)NC(=O)[C@H](Cc1c[nH]c2ccccc12)NC(=O)[C@H](Cc1cnc[nH]1)NC(=O)[C@@H]1CCC(=O)N1`: the outcome in assay [2] was Active.

In the case of `CC(C)C[C@H](NC(=O)CNC(=O)[C@H](Cc1ccc(O)cc1)NC(=O)[C@H](CO)NC(=O)[C@H](Cc1c[nH]c2ccccc12)NC(=O)[C@H](Cc1cnc[nH]1)NC(=O)[C@@H]1CCC(=O)N1)C(=O)N[C@@H](CCCNC(=N)N)C(=O)N1CCC[C@H]1C(=O)NN(C)C(N)=O` ([pGlu]HWSYGLRP-X2), the outcome in assay [5] was inactive. Further, the result in assay [6] was Active.

Take `CCNC(=O)N1CCCN1C(=O)[C@H](CCCNC(=N)N)NC(=O)[C@H](CC(C)C)NC(=O)[C@@H](Cc1ccccc1)NC(=O)[C@H](Cc1ccc(O)cc1)NC(=O)[C@H](CO)NC(=O)[C@H](Cc1c[nH]c2ccccc12)NC(=O)[C@H](Cc1cnc[nH]1)NC(=O)[C@@H]1CCC(=O)N1`: the result in assay [7] was inactive. The result in assay [6] was Active.

As to `CC(C)C[C@H](NC(=O)N(Cc1ccccc1)NC(=O)[C@H](Cc1ccc(O)cc1)NC(=O)[C@H](CO)NC(=O)[C@H](Cc1c[nH]c2ccccc12)NC(=O)[C@H](Cc1cnc[nH]1)NC(=O)[C@@H]1CCC(=O)N1)C(=O)N[C@@H](CCCNC(=N)N)C(=O)N1CCC[C@H]1C(=O)NNC(N)=O`, the result in [8] was Active.

`CC(C)C[C@H](NC(=O)[C@@H](Cc1ccccc1)NC(=O)[C@H](Cc1ccc(O)cc1)NC(=O)[C@H](CO)NC(=O)[C@H](Cc1c[nH]c2ccccc12)NC(=O)[C@H](Cc1cnc[nH]1)NC(=O)[C@@H]1CCC(=O)N1)C(=O)N[C@@H](CCCNC(=N)N)C(=O)N1CCC[C@H]1C(=O)NCC(N)=O`: in assay [9], the outcome was inactive. Also, the result in [10] was Active.

On to `CC(C)C[C@H](NC(=O)[C@@H](Cc1ccccc1)NC(=O)[C@H](Cc1ccc(O)cc1)NC(=O)[C@H](CO)NC(=O)[C@H](Cc1c[nH]c2ccccc12)NC(=O)[C@H](Cc1cnc[nH]1)NC(=O)[C@@H]1CCC(=O)N1)C(=O)N[C@@H](CCCNC(=N)N)C(=O)N1CCC[C@H]1C(=O)NNC(N)=O`, for which the “fold change (FC)” value in [1] was 5. The outcome in [9] was Active. For the same molecule, the outcome in assay [11] was inactive.

Turning to `CC(C)C[C@H](NC(=O)[C@@H](CO)NC(=O)[C@H](Cc1ccc(O)cc1)NC(=O)[C@H](CO)NC(=O)[C@H](Cc1c[nH]c2ccccc12)NC(=O)[C@H](Cc1cnc[nH]1)NC(=O)[C@@H]1CCC(=O)N1)C(=O)N[C@@H](CCCNC(=N)N)C(=O)N1CCC[C@H]1C(=O)NNC(N)=O`, in [12], the result was Active. Further, the result in assay [13] was inactive.

Regarding `CC(C)C[C@@H](C(=O)N[C@@H](CCCNC(=N)N)C(=O)N1CCC[C@H]1C(=O)NNC(N)=O)N(C)C(=O)[C@@H](Cc1ccccc1)NC(=O)[C@H](Cc1ccc(O)cc1)NC(=O)[C@H](CO)NC(=O)[C@H](Cc1c[nH]c2ccccc12)NC(=O)[C@H](Cc1cnc[nH]1)NC(=O)[C@@H]1CCC(=O)N1`, the outcome in assay [9] was inactive. Further, in assay [10], the result was Active.
